Rows were chosen to be rich in hits. Some 1.2% of all compounds tested hit in one or more screens of this group.
N-glyco inh – N-linked glycosylation inhibition | D54 ERlucT glycosylation luciferase reporter, 24 h; percent of 100 nM tunicamycin response | reporter increase, % at 12.5 µM | 360,000 tested, 0.23% active;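 active = mean luciferase reporter signal, scaled so untreated is 0 and the glycosylation-blocking control 100, at or above a set limit in every replicate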;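 also: luciferase carries N-glycosylation sites so blocking glycosylation raises the light; 0% = median of neutral control wells and 100% = median of 100 nM tunicamycin wells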
RAD52 anneal inh – RAD52 (human) annealing inhibition | 360,000 tested, 0.46% active | recombinant RAD52 DNA annealing, FRET fluorescence | inhibition, % at 18.7 µM | AID 651710;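 active = every replicate showing at least 50% inhibition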
FN deposition inh – fibronectin deposition inhibition; inhibition, % at 12.6 µM; AH1F fibroblasts, Alexa488-fibronectin deposition fluorescence, overnight; AID 743247; 350,000 tested, 0.086% active;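 active = mean inhibition across replicates of 30% or more, regardless of how many single replicates reach that level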;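 also: positive control wells lacked labelled fibronectin entirely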
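Measured by – fluorescence 485/525 nm · System – AH1F fibroblast monolayer, labelled fibronectin deposition · Amount – 10000 cells per well · Buffer or medium – serum-reduced DMEM (2% serum) · Doses – single dose, pinned · Also added – fluorescent fibronectin at 24 nM final · Schedule – 1 h cell attachment, overnight exposure to compound and label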
MLL AF4-AF9 inh – blocks AF4 peptide binding to human AF9; P42568; AlphaScreen, biotin-AF4 peptide binding to FLAG-AF9; inhibition, % at 10 µM; 350,000 tested, 0.47% active; AID 651704;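 active = every replicate reaching a set inhibition limit, whatever the replicate mean, cut at about 25% in these data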;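 also: 0% = plate neutral control median and 100% = total signal loss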
Target sequence (P42568 whole entry, looked up): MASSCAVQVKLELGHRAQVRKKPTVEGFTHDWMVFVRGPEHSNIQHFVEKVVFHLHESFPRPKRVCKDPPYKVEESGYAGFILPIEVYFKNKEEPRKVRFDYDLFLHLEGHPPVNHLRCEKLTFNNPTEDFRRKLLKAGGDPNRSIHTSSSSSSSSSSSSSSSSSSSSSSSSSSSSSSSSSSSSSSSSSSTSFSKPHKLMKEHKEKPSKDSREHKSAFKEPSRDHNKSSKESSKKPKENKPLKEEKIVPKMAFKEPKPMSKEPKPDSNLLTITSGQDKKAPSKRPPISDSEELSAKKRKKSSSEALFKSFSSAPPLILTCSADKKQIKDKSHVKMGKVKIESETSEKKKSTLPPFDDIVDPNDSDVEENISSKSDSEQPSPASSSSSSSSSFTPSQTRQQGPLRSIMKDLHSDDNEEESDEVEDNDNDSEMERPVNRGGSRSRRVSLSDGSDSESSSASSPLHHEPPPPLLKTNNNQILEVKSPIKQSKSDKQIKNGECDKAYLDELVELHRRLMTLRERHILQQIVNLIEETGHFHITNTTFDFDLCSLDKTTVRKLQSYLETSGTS
RAD54 inh – RAD54 (human) branch migration inhibition; Q92698; inhibition, % at 10.4 µM; RAD54 Holliday junction branch migration, FAM/BHQ fluorescence; AID 602329; 360,000 tested, 0.14% active;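 active = mean normalized replicate activity at least 40 and at least half of replicates scoring 40 or more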;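 also: 0% = median of neutral control wells and 100% = median of positive control wells; inhibitors cause a drop in the FAM fluorescence signal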
NSD2 inh – NSD2 (human) methyltransferase inhibition | NSD2 peptide methylation, AlphaScreen, 120 min | inhibition, % at 12.5 µM | 310,000 tested, 0.54% active; in the data active = inhibition above about 50%
Alpha artifact – interferes with AlphaScreen signal, flagging NSD2 false positives. shares compounds with NSD2 inh. AlphaScreen artifact counterscreen, preloaded methylated H4 peptide. AC35, µM (top dose mostly 10 µM), inactives show at the top dose activity change, negative = signal loss. 1,500 tested, 9.4% active. AID 1053174; call rule not given here
Numbers without * were called inactive; i = inactive; . = no result shown.

SMILES	N-glyco inh	RAD52 anneal inh	FN deposition inh	MLL AF4-AF9 inh	RAD54 inh	NSD2 inh	Alpha artifact
CCC1CC(CSc2ncn[nH]2)OC1=O (centres undefined)	0.0	.	0.9	.	-4.5	56.0*	-2.4%
O=C(Nc1ccc(F)cc1)N[C@@H]1CC[C@@H](CCn2cc(C3(O)CCCC3)nn2)O[C@@H]1CO	.	-13.8	.	-0.7	-3.9	.	.
CCOc1cc(/C=C2\C(=O)NN(c3ccccc3)C2=O)cc([N+](=O)[O-])c1O	0.1	-16.5	5.6	0.3	.	110.9*	-9.5%
CN1C(=O)c2cc(NC(=O)C3CCOCC3)ccc2OC[C@H]2O[C@@H](CC(=O)NC3CCCC3)CC[C@@H]21	.	-5.3	10.4	-3.1	3.6	.	.
CCN(CC)CCNc1cc(C)nc2c1C(=O)C(=O)C=C2N1CCCCC1	-6.4	33.8	12.8	-6.5	9.8	117.9*	1.5%
O=C(NCCOC(=O)c1ccc([N+](=O)[O-])cc1)c1cccnc1	-1.0	-6.0	-7.9	-1.1	.	1.1	.
COc1ccc(C(=O)Nc2ccccc2NC(=O)c2ccc(OC)c(OC)c2)cc1OC	.	.	.	.	.	0.2	.
Cc1ccc(CSc2nnc(-c3ccc(S(=O)(=O)N4CCCC4)cc3)o2)cc1	-1.8	.	-1.4	.	3.4	0.1	.
N#Cc1c(NC(=O)c2ccncc2)sc2c1CCC2	2.2	-20.1	.	7.0	.	56.8*	-5.3%
COc1cc2c(c(O)c1OC)C1Cc3ccc(OC)c(OC)c3CN1CC2 (centres undefined)	-0.4	6.6	.	2.6	15.3	.	.
O=C(CSc1ccc(-c2cccnc2)nn1)N1CCCCCC1	0.4	-8.8	.	1.7	-13.2	3.5	.
COc1ccc(C(=O)C(OC(=O)c2ccc(C)c(NC(C)=O)c2)c2ccccc2)cc1 (centres undefined)	-1.3	.	5.4	.	-6.8	50.3*	-4.6%
Cc1ccc(S(=O)(=O)/N=C2\C=C(NS(=O)(=O)c3ccccc3)C(=O)c3ccccc32)cc1	4.7	-5.3	.	-1.9	-4.4	105.2*	9.94µM*
Cc1nc2cc(C(=O)NCc3cccnc3)ccc2n1-c1ccc(F)cc1F	0.1	-15.4	-3.2	-0.3	.	50.4*	-2.8%
CCc1nc(C)cc2c1sc1ccccc12	-0.2	-11.1	8.3	-2.8	-8.0	-2.4	.
CC(=O)C1=C(O)C(=O)N(Cc2cccnc2)C1c1ccccc1 (centres undefined)	3.3	.	.	.	0.6	130.6*	-2.2%
COc1cc2c(C#N)c(N3CCCC3)nc(N)c2c(N)n1	0.7	1.5	3.5	-26.7	-3.7	68.5*	-2.5%
O=C(C[n+]1cccc2ccccc21)c1ccccc1	1.8	.	0.2	.	-18.0	-0.2	.
Cc1cc(-c2ccc(C)c(S(=O)(=O)N3CCN(c4ccccn4)CC3)c2)on1	-0.3	-15.8	3.3	-0.9	-2.3	130.9*	-3.3%
CCC(=O)N(C)C[C@H]1Oc2ncc(/C=C/c3ccccc3)cc2C(=O)N([C@@H](C)CO)C[C@@H]1C	.	5.6	6.6	2.5	-6.1	.	.
COC(=O)CC1=NN(c2ccc(OC)cc2)C(=O)/C1=C\c1ccc(Cl)cc1	2.2	-12.1	-10.7	9.8	.	55.0*	-2.4%
C[C@@H]1CN([C@@H](C)CO)C(=O)c2c(c3ccccc3n2C)-c2ccccc2CO[C@@H]1CN(C)Cc1ccc2c(c1)OCO2	.	22.8	1.8	5.2	.	.	.
C[C@@H]1CN([C@@H](C)CO)C(=O)c2cccc(NC(=O)c3ccncc3)c2O[C@H]1CN(C)CC1CCCCC1	.	1.8	18.3	-0.6	-6.6	.	.
C[C@H]1CN([C@@H](C)CO)C(=O)CCCn2cc(nn2)CO[C@H]1CN(C)S(=O)(=O)c1ccc(-c2ccccc2)cc1	.	2.6	-5.3	3.0	-1.3	.	.
CC(=O)Nc1cc(C(=O)OC(C(=O)c2ccccc2)c2ccccc2)ccc1C (centres undefined)	0.3	.	-3.3	.	-0.3	-0.2	.
SMILES	N-glyco inh	RAD52 anneal inh	FN deposition inh	MLL AF4-AF9 inh	RAD54 inh	NSD2 inh	Alpha artifact
Cc1ccc(C2=NC(=O)/C(=C/c3cc(O)c(O)c(Br)c3)S2)cc1	5.4	-65.2	-1.9	1.9	-12.8	119.6*	8.21µM*
c1cc(-c2ccoc2)n2ccnc2c1	-1.7	-303.5	16.2	-0.9	-23.3	104.5*	-1.1%
CN(C)CC(=O)Nc1ccc2c(c1)[C@@H]1C[C@@H](CC(=O)NCC3CC3)O[C@@H](CO)[C@@H]1O2	.	4.9	-27.3	0.9	13.0	.	.
Cc1cc(Cl)cc(Br)c1OCCCN1C(=O)NC(C)(C)C1=O	-3.2	.	.	.	-8.3	72.7*	-2.8%
CCOC(=O)CN(C(=O)COc1nc(-c2ccccc2)cc(C)c1C#N)c1ccccc1	0.6	-12.0	-6.3	-2.3	.	70.7*	-0.9%
Cc1ccc(O)c(Nc2c3ccccc3nc3ccccc23)c1	10.2	2.5	-5.3	7.2	9.1	1.2	.
COc1ccc(NC2=CC(c3cccc(OC)c3)N(c3ccc(OC)cc3)C2=O)cc1 (centres undefined)	-1.4	.	-0.1	.	.	51.8*	-7.8%
COc1ccc(/C=N/NC(=O)c2nn(-c3ccccc3)c(=O)c3c(N)scc23)cc1	5.2	.	7.7	.	-7.2	100.3*	-10.0%
CNCCCOc1ccc2c(c1)CCC2	-1.0	0.8	1.8	0.3	9.8	61.1*	-4.2%
Fc1ccccc1-c1nc(NCCCN2CCOCC2)c2ccccc2n1	0.0	-3.1	-9.3	1.3	.	-0.4	.
CC1CCCCN1CCNC(=O)Cn1nc(-c2ccccc2)ccc1=O (centres undefined)	-0.8	-12.9	.	8.0	10.0	.	.
CC1=CC(C)(C)Nc2ccc(OC(=O)c3ccco3)cc21	-1.9	.	10.9	.	-3.2	17.1	.
CCCCn1cnc2c(=S)nc(N)[nH]c21	-0.4	-6.3	-15.9	-6.6	.	56.9*	2.7%
Cc1ccc(S(=O)(=O)/N=C2/NC(=O)/C(=C/c3ccc(Br)o3)S2)cc1	2.0	.	.	.	.	70.1*	-2.0%
CN(c1ccccc1)c1ncnc2c1ncn2C	1.2	-9.7	-4.9	-1.6	-1.4	121.9*	-4.1%
CO[C@@H]1CN(C)C(=O)c2cc(NC(=O)Nc3ccc(Cl)cc3)ccc2OC[C@H](C)NC[C@H]1C	.	12.7	0.3	5.2	5.8	.	.
CN(C)Cc1csc(NC(=O)Nc2cccc(Cl)c2)n1	-0.8	12.3	2.7	5.7	-12.7	74.3*	-4.4%
Cc1noc(C)c1NC(=O)N(C)C[C@@H]1Oc2ccc(NC(=O)Nc3ccc(C(F)(F)F)cc3)cc2C(=O)N([C@@H](C)CO)C[C@H]1C	.	-11.0	-2.1	1.6	-3.0	.	.
O=C(CSc1ccc(Cl)cc1)Nc1cc(-c2nc3ncccc3o2)ccc1Cl	.	-5.3	0.5	-0.3	.	50.9*	-6.4%
COCC#Cc1cnc2c(c1)C(=O)N([C@@H](C)CO)C[C@@H](C)[C@H](CN(C)C(=O)c1ccc(F)cc1)O2	.	-10.3	-5.2	-2.4	-0.5	.	.
COc1ccc(C2CC(=O)c3c(C)nc(N4CCN(c5ccccc5)CC4)nc3C2)cc1 (centres undefined)	-3.5	.	8.9	.	-1.9	52.8*	-5.6%

Compound activity deposited in PubChem by Broad Institute.
